In ChEMBL document CHEMBL1275566, “MexCD-OprJ multidrug efflux system of Pseudomonas aeruginosa: involvement in chlorhexidine resistance and induction by membrane-damaging agents dependent upon the AlgU stress response sigma factor” (2008):
Calls of active or inactive are those of the source.

Key:
Pseudomonas aeruginosa [1] = experiment: Induction of mexCD-oprJ expression in Pseudomonas aeruginosa PAO1 K767 at 3 ug/ml after 2.5 hrs by semiquantitative RT-PCR; assay type: functional, organism-based
Pseudomonas aeruginosa [2] = experiment: Induction of mexCD-oprJ expression in Pseudomonas aeruginosa PAO1 K767 at 2.5 ug/ml after 2.5 hrs by semiquantitative RT-PCR; assay type: functional, organism-based
Pseudomonas aeruginosa [3] = experiment: Induction of mexCD-oprJ expression in mexB and mexXY deficient and AlgU-positive Pseudomonas aeruginosa K1542 at 2.5 ug/ml by semiquantitative RT-PCR; assay type: functional, organism-based
Pseudomonas aeruginosa [4] = experiment: Induction of mexCD-oprJ expression in mexB and mexXY deficient and AlgU-negative Pseudomonas aeruginosa K2897 at 0.33 ug/ml by semiquantitative RT-PCR; assay type: functional, organism-based
Pseudomonas aeruginosa [5] = experiment: Induction of mexCD-oprJ expression in AlgU and NfxB-positive Pseudomonas aeruginosa K767; assay type: functional, organism-based
Pseudomonas aeruginosa [6] = experiment: Induction of mexCD-oprJ expression in AlgU-positive and NfxB-negative Pseudomonas aeruginosa K1536; assay type: functional, organism-based
Pseudomonas aeruginosa [7] = experiment: Induction of mexCD-oprJ expression in Pseudomonas aeruginosa K2895 harboring plasmid pMMB206; assay type: functional, organism-based
Pseudomonas aeruginosa [8] = experiment: Induction of mexCD-oprJ expression in Pseudomonas aeruginosa K2895 harboring plasmid pMMB206 carrying AlgU gene; assay type: functional, organism-based
Pseudomonas aeruginosa [9] = experiment: Antimicrobial activity against CDJ and AlgU-positive Pseudomonas aeruginosa K1542; assay type: functional
Pseudomonas aeruginosa [10] = experiment: Antimicrobial activity against CDJ-negative and AlgU-positive Pseudomonas aeruginosa K2896; assay type: functional
Pseudomonas aeruginosa [11] = experiment: Antimicrobial activity against CDJ-positive and AlgU-negative Pseudomonas aeruginosa K2897; assay type: functional
Procedure, shortened: (§1)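 Broth susceptibility testing of P. aeruginosa strains in LB at 37°C. Strains are defined by mexCD-oprJ status (CDJ+ means present and CHX-inducible but not expressed untreated; CDJ− means deleted) and by algU status.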

Pseudomonas aeruginosa [12] = experiment: Antimicrobial activity against CDJ and AlgU-negative Pseudomonas aeruginosa K2898; assay type: functional; procedure, shortened: as §1
Pseudomonas aeruginosa [13] = experiment: Antimicrobial activity against CDJ and AlgU-positive Pseudomonas aeruginosa K767; assay type: functional
Pseudomonas aeruginosa [14] = experiment: Antimicrobial activity against CDJ-negative and AlgU-positive Pseudomonas aeruginosa K1521; assay type: functional; procedure, shortened: as §1
Pseudomonas aeruginosa [15] = experiment: Antimicrobial activity against CDJ-positive and AlgU-negative Pseudomonas aeruginosa K2443; assay type: functional
Pseudomonas aeruginosa [16] = experiment: Antimicrobial activity against CDJ-positive and AlgU-negative Pseudomonas aeruginosa K2443 harboring plasmid pMMB206; assay type: functional
Pseudomonas aeruginosa [17] = experiment: Antimicrobial activity against CDJ-positive and AlgU-negative Pseudomonas aeruginosa K2443 harboring plasmid pMMB206 carrying AlgU gene; assay type: functional
Pseudomonas aeruginosa [18] = experiment: Antimicrobial activity against NfxB-negative and AlgU-positive Pseudomonas aeruginosa K1536; assay type: functional
Pseudomonas aeruginosa [19] = experiment: Antimicrobial activity against NfxB- and AlgU-negative Pseudomonas aeruginosa K2895; assay type: functional
Pseudomonas aeruginosa [20] = experiment: Antimicrobial activity against NfxB- and AlgU-negative Pseudomonas aeruginosa K2895 harboring plasmid pMMB206; assay type: functional
Pseudomonas aeruginosa [21] = experiment: Antimicrobial activity against NfxB-and AglU-negative Pseudomonas aeruginosa K2895 harboring plasmid pMMB206 carrying AlgU gene; assay type: functional
Pseudomonas aeruginosa [22] = experiment: Antimicrobial activity against CDJ -positive Pseudomonas aeruginosa K2889; assay type: functional; procedure, shortened: as §1
Pseudomonas aeruginosa [23] = experiment: Antimicrobial activity against CDJ -negative Pseudomonas aeruginosa K2891; assay type: functional
Pseudomonas aeruginosa [24] = experiment: Induction of PmexCD-oprJ-lacZ expression in Pseudomonas aeruginosa K2899 at 1.25 ug/ml by beta-galactosidase reporter assay; assay type: functional, organism-based
Pseudomonas aeruginosa [25] = experiment: Induction of PmexCD-oprJ-lacZ expression in AlgU-negative Pseudomonas aeruginosa K2901 at 0.16 ug/ml by beta-galactosidase reporter assay; assay type: functional, organism-based
Pseudomonas aeruginosa [26] = experiment: Induction of PmexCD-oprJ-lacZ expression in Pseudomonas aeruginosa K2899 at 0.125 ug/ml by beta-galactosidase reporter assay; assay type: functional, organism-based
Pseudomonas aeruginosa [27] = experiment: Induction of PmexCD-oprJ-lacZ expression in AlgU-negative Pseudomonas aeruginosa K2901 at 0.125 ug/ml by beta-galactosidase reporter assay; assay type: functional, organism-based
Pseudomonas aeruginosa [28] = experiment: Induction of PmexCD-oprJ-lacZ expression in Pseudomonas aeruginosa K2899 at 3.1 ug/ml by beta-galactosidase reporter assay; assay type: functional, organism-based
Pseudomonas aeruginosa [29] = experiment: Induction of PmexCD-oprJ-lacZ expression in AlgU-negative Pseudomonas aeruginosa K2901 at 3.1 ug/ml by beta-galactosidase reporter assay; assay type: functional, organism-based
Pseudomonas aeruginosa [30] = experiment: Induction of PmexCD-oprJ-lacZ expression in Pseudomonas aeruginosa K2899 at 15 ug/ml by beta-galactosidase reporter assay; assay type: functional, organism-based
Pseudomonas aeruginosa [31] = experiment: Induction of PmexCD-oprJ-lacZ expression in AlgU-negative Pseudomonas aeruginosa K2901 at 15 ug/ml by beta-galactosidase reporter assay; assay type: functional, organism-based
Pseudomonas aeruginosa [32] = experiment: Induction of PmexCD-oprJ-lacZ expression in Pseudomonas aeruginosa K2899 at 11.6 ug/ml by beta-galactosidase reporter assay; assay type: functional, organism-based
Pseudomonas aeruginosa [33] = experiment: Induction of PmexCD-oprJ-lacZ expression in AlgU-negative Pseudomonas aeruginosa K2901 at 11.6 ug/ml by beta-galactosidase reporter assay; assay type: functional, organism-based
Pseudomonas aeruginosa [34] = experiment: Induction of PmexCD-oprJ-lacZ expression in Pseudomonas aeruginosa K2899 at 8 ug/ml by beta-galactosidase reporter assay; assay type: functional, organism-based
Pseudomonas aeruginosa [35] = experiment: Induction of PmexCD-oprJ-lacZ expression in AlgU-negative Pseudomonas aeruginosa K2901 at 8 ug/ml by beta-galactosidase reporter assay; assay type: functional, organism-based
Pseudomonas aeruginosa [36] = experiment: Induction of PmexCD-oprJ-lacZ expression in Pseudomonas aeruginosa K2899 at 16 ug/ml by beta-galactosidase reporter assay; assay type: functional, organism-based
Pseudomonas aeruginosa [37] = experiment: Induction of PmexCD-oprJ-lacZ expression in AlgU-negative Pseudomonas aeruginosa K2901 at 16 ug/ml by beta-galactosidase reporter assay; assay type: functional, organism-based
Pseudomonas aeruginosa [38] = experiment: Induction of mexCD-oprJ expression in AlgU-negative and NfxB-negative Pseudomonas aeruginosa K2895
Pseudomonas aeruginosa [39] = experiment: Induction of mexCD-oprJ expression in Pseudomonas aeruginosa PAO1 K767 at 100 ug/ml after 2.5 hrs by semiquantitative RT-PCR; assay type: functional, organism-based

CCCCC(CC)CNC(=N)NC(=N)NCCCCCCNC(=N)NC(=N)NCC(CC)CCCC (centres undefined)
active: Activity (Pseudomonas aeruginosa [1])

N=C(NCCCCCCNC(=N)NC(=N)Nc1ccc(Cl)cc1)NC(=N)Nc1ccc(Cl)cc1 [CHLORHEXIDINE]
active: Activity (Pseudomonas aeruginosa [2]) | Activity (Pseudomonas aeruginosa [3]) | Activity (Pseudomonas aeruginosa [4]) | Activity (Pseudomonas aeruginosa [5]) | Activity (Pseudomonas aeruginosa [6]) | Activity (Pseudomonas aeruginosa [7]) | Activity (Pseudomonas aeruginosa [8]) | Activity (Pseudomonas aeruginosa [24]) | Activity (Pseudomonas aeruginosa [25]) | Activity (Pseudomonas aeruginosa [26]) | Activity (Pseudomonas aeruginosa [27]) | Activity (Pseudomonas aeruginosa [28]) | Activity (Pseudomonas aeruginosa [29]) | Activity (Pseudomonas aeruginosa [30]) | Activity (Pseudomonas aeruginosa [31]) | Activity (Pseudomonas aeruginosa [32]) | Activity (Pseudomonas aeruginosa [33]) | Activity (Pseudomonas aeruginosa [34]) | Activity (Pseudomonas aeruginosa [35]) | Activity (Pseudomonas aeruginosa [36]) | Activity (Pseudomonas aeruginosa [37]) | Activity (Pseudomonas aeruginosa [38])
20 µg/mL: MIC (Pseudomonas aeruginosa [18]) | MIC (Pseudomonas aeruginosa [21])
0.625 µg/mL: MIC (Pseudomonas aeruginosa [12])
2.5 µg/mL: MIC (Pseudomonas aeruginosa [10]) | MIC (Pseudomonas aeruginosa [15]) | MIC (Pseudomonas aeruginosa [16]) | MIC (Pseudomonas aeruginosa [19]) | MIC (Pseudomonas aeruginosa [20])
10 µg/mL: MIC (Pseudomonas aeruginosa [9]) | MIC (Pseudomonas aeruginosa [13]) | MIC (Pseudomonas aeruginosa [17]) | MIC (Pseudomonas aeruginosa [23])
1.25 µg/mL: MIC (Pseudomonas aeruginosa [11])
> 50 µg/mL: MIC (Pseudomonas aeruginosa [22])
5 µg/mL: MIC (Pseudomonas aeruginosa [14])

CETRIMIDE
active: Activity (Pseudomonas aeruginosa [39])
